Source: PubChem (Broad Institute)
The list is not random: actives were taken first. Their share in the collection is about 0.7%.
RAD54 branch = inhibitors of human RAD54 branch migration; inhibition, % at 10.4 µM; 360,000 tested, 0.14% active; Q92698; RAD54 Holliday junction branch migration, FAM/BHQ fluorescence;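 active = mean normalized replicate activity at least 40 and at least half of replicates scoring 40 or more; inconclusive = only one of the two criteria met; inactive = mean below 40 and under half of replicates reaching 40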;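 note: 0% = median of neutral control wells and 100% = median of positive control wells; inhibitors cause a drop in the FAM fluorescence signal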
RAD52 inh = RAD52 (human) annealing inhibition. P43351. recombinant RAD52 DNA annealing, FRET fluorescence. inhibition, % at 18.7 µM. 360,000 tested, 0.46% active;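 active = every replicate showing at least 50% inhibition; inconclusive = mean inhibition at least 50% but not in every replicate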
Target sequence (P43351 whole entry, looked up): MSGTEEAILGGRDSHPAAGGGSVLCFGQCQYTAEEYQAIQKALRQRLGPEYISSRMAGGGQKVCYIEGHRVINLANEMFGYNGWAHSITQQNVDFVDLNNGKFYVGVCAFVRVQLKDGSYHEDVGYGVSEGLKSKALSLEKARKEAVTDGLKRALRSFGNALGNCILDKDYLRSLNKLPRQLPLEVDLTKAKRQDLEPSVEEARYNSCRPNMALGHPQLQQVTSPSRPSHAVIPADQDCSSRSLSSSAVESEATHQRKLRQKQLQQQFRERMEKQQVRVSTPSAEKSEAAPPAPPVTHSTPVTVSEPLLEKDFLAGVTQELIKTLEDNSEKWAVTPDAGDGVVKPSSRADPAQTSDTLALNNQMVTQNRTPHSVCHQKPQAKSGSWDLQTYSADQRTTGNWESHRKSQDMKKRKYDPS
FN deposit inh = fibronectin deposition inhibition | AH1F fibroblasts, Alexa488-fibronectin deposition fluorescence, overnight | inhibition, % at 12.6 µM | 350,000 tested, 0.086% active;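 active = mean inhibition across replicates of 30% or more, regardless of how many single replicates reach that level; inconclusive = mean under 30% yet at least half of replicates reach 30%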;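 note: positive control wells lacked labelled fibronectin entirely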
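Measured by – fluorescence 485/525 nm · System – AH1F fibroblast monolayer, labelled fibronectin deposition · Amount – 10000 cells per well · Buffer or medium – serum-reduced DMEM (2% serum) · Doses – single dose, pinned · Also added – fluorescent fibronectin at 24 nM final · Schedule – 1 h cell attachment, overnight exposure to compound and label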
Glyco luc inh = blocks N-linked glycosylation in D54 reporter cells; reporter increase, % at 12.5 µM; D54 ERlucT glycosylation luciferase reporter, 24 h; percent of 100 nM tunicamycin response; AID 588692; 360,000 tested, 0.23% active;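 active = mean luciferase reporter signal, scaled so untreated is 0 and the glycosylation-blocking control 100, at or above a set limit in every replicate; inconclusive = mean reaches the limit but not every replicate does; inactive = mean below the limit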;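 note: luciferase carries N-glycosylation sites so blocking glycosylation raises the light; 0% = median of neutral control wells and 100% = median of 100 nM tunicamycin wells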
CaV13 ICDI inh = Disruptors of the CACNA1D IQ motif to Ca2+-dependent inactivation inhibitor domain association, primary screening, Förster resonance energy transfer in intact living … | HEK cells, CFP/YFP FRET ICDI-IQ, plate reader, 10 min; percent FRET-ratio fall versus neutral wells | inhibition, % at 12.3 µM | 340,000 tested, 0.098% active | AID 743397;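 active = mean replicate inhibition of at least 30% and at least 1% of replicates passing that level; inconclusive = only one of the two criteria is met; inactive = neither criterion is met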;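 note: 0% = median of the neutral control wells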
Numbers without * were called inactive; ? = inconclusive; . = not tested or not shown; + = active, no number; ! = not active in a repeat.

SMILES | RAD54 branch | RAD52 inh | FN deposit inh | Glyco luc inh | CaV13 ICDI inh
COCCCOc1cc(NCc2ccccc2)c2ncn(C(C)C)c2c1 | -9 | -33 | 0 | -1 | 122*
COCCNC(=S)Nc1ccc2nc(N3CCOCC3)cc(C)c2c1 | 5 | 10 | -3 | 1 | -4
C[C@@H]1CN([C@H](C)CO)S(=O)(=O)c2ccc(C#Cc3cccnc3)cc2O[C@@H]1CN(C)C | 1 | 5 | 1 | . | .
COCCNc1oc(/C=C/c2cccs2)nc1S(=O)(=O)c1ccccc1 | -12 | -179 | . | -2 | -6
Cc1cccn2c(=O)c3cc(C(=O)NC4CCCCC4)c(=N)n(Cc4ccc(F)cc4)c3nc12 | 2 | -18 | 1 | 3 | 1
CCCNC(=O)C[C@H]1C[C@H]2c3cc(NS(C)(=O)=O)ccc3O[C@H]2[C@@H](CO)O1 | 5 | -5 | -34 | . | .
C#CCOCCOCCOCCNc1nc(N2CCN(C(=O)[C@H](CCC(=O)O)n3cc(C(N)CO)nn3)CC2)nc(N2CCN(C(=O)[C@H](Cc3cc4ccccc4[nH]3)n3cc(C(N)[C@H](C)CC)nn3)CC2)n1 (stereo partly drawn) | 2 | . | . | 1 | .
NC(=O)C1CCN(C2=C(Cl)C(=O)c3ccccc3C2=O)CC1 | 2 | . | . | 78* | -7
O=c1[nH]c(=O)n(C2CC(O)C(CO)O2)cc1Br (stereo not drawn) | . | -7 | 12 | 36* | -12
O=C(C[C@H]1CC[C@H]2[C@@H](COC[C@@H](O)CN2CC2CC2)O1)NCc1ccc(Cl)cc1 | 1 | 0 | -16 | . | .
CCCCCC(O)CCCC(=O)O (stereo not drawn) | 3 | -5 | 2 | 1 | -5
C[C@H](CO)N1C[C@H](C)[C@@H](CN(C)Cc2ccc(Cl)c(Cl)c2)Oc2ccc(NS(=O)(=O)c3ccccc3)cc2CC1=O | -6 | 64* | -9 | . | .
Cc1noc(C)c1NC(=O)Nc1cccc2c1O[C@H](CN(C)CC1CCCCC1)[C@@H](C)CN([C@H](C)CO)C2=O | 10 | 8 | . | . | .
CCN1CCN(CCNC(=O)c2ccc(/C=C3\Sc4ccccc4N(Cc4ccccc4F)C3=O)cc2)CC1 | . | 85* | 8 | -5 | -8
C[C@@H](O)C1NC(=O)[C@H](CCCCN)NC(=O)c2cc([N+](=O)[O-])cc(F)c2NCCCC[C@@H](C(N)=O)NC1=O (stereo partly drawn) | 54* | . | . | 1 | .
Cc1ccc(O)c(-c2cc(-c3cccc(Br)c3)n[nH]2)c1 | 5 | -9 | 37* | 4 | 1
C/C=C/c1cnc2c(c1)C(=O)N([C@H](C)CO)C[C@@H](C)[C@H](CN(C)C(=O)c1ccc3c(c1)OCO3)O2 | 3 | 3 | 7 | . | .
C[C@H](CO)N1C[C@H](C)[C@@H](CN(C)Cc2ccc3c(c2)OCO3)OCCCC[C@H](C)Oc2ccc(NS(=O)(=O)c3ccc(Cl)cc3)cc2C1=O | -9 | 46 | 0 | . | .
CN(C)CCCNC(=O)C[C@H]1CC[C@H](NC(=O)c2ccccc2F)[C@@H](CO)O1 | -1 | -3 | 5 | . | .
O=C(NCC[C@@H]1CC[C@H](NC(=O)C2CCCCC2)[C@H](CO)O1)c1cc(Cl)cc(Cl)c1 | -13 | 10 | -19 | . | .
N#C/C(=C\c1ccco1)C(=O)Nc1cccc2ncccc12 | . | -18 | . | 1 | 41*
C=CCNC(=O)/C(C#N)=C/c1c(C)nn(-c2ccc(Cl)cc2)c1Cl | . | -10 | 7 | 26* | -20
Cc1[nH][nH]c(=O)c1C(c1ccc(-c2ccc(Cl)c(Cl)c2)o1)c1c(C)[nH][nH]c1=O | 0 | . | . | 46* | .
Nc1cccc2c1C(=O)N(c1ccccc1)C2=O | -14 | -22 | -8 | 0 | +
COc1ccccc1N1CCN(C2CCC(C)CC2)CC1 (stereo not drawn) | -7 | 2 | 9 | -1 | 50*
SMILES | RAD54 branch | RAD52 inh | FN deposit inh | Glyco luc inh | CaV13 ICDI inh
O=C(C[C@H]1CC[C@@H]2[C@H](COC[C@H](O)CN2S(=O)(=O)c2ccccc2)O1)NCC1CCCCC1 | 5 | 55* | 14 | . | .
CN(C)CC#Cc1ccc([C@H]2[C@@H](CO)N3CCCCN(C(=O)Nc4ccccc4F)C[C@@H]23)cc1 | -3 | 17 | . | . | .
O=c1[nH]c2ccccc2nc1-c1ccccc1 | 2 | -3 | -11 | 2 | -3
O=c1oc2c(O)cccc2cc1-c1nc2ccccc2[nH]1 | 3 | -13 | -1 | -9 | 34*
CN(C)CC(=O)N[C@H]1C[C@@H]2O[C@H](CO)CC[C@@H]2O[C@@H]1CCc1ccc(C#Cc2ccccc2)cc1 | . | 60* | . | . | .
COc1ccc2c(C)nc(Nc3nc(-c4ccccc4)cc(=O)[nH]3)nc2c1 | -1 | -16 | 15 | 94* | -5
Cc1ccc(S(=O)(=O)Nc2ccc3c(c2)C(=O)N([C@@H](C)CO)C[C@H](C)[C@@H](CN(C)Cc2ccc4c(c2)OCO4)OCCCC[C@H](C)O3)cc1 | 5 | 17 | . | . | .
C(#Cc1ccccc1)C[N+]1(CC#Cc2ccccc2)CCCC1 | 4 | -1 | 4 | 2 | -3
O=C1CN(S(=O)(=O)c2ccccc2)C[C@@H]2[C@H](c3ccc(C#CCc4ccccc4)cc3)[C@@H](CO)N12 | . | -4 | . | . | .
CCCCOC(=O)Cn1c(=O)n(CC(=O)OCCCC)c2ccccc21 | -3 | . | . | -5 | .
O=C1C=CC2(O[C@H](c3ccccc3)[C@@H](c3ccccc3)O2)[C@H](Sc2ccccc2O)C1 | . | -1 | 45* | -20 | -6
CCCCN1C=C(C(=O)OC)C(c2ccccc2Cl)C(C(=O)OC)=C1 | . | -3 | 1 | -2 | +
CCOc1ccc(CCNC(=O)C2CCN(c3nnc(-n4cccc4)s3)CC2)cc1 | -1 | -11 | -4 | 3 | -7
O=C(Nc1ccc2c(c1)OCCO2)c1ccc(NC(=O)C2CCCO2)cc1 (stereo not drawn) | 1 | . | 6 | -2 | 93*
CCOc1nc(N=C(N)N)nc2c(C)cccc12 | 60* | . | . | 17 | -2
CCCCCCCCCCOC(=O)Cn1c(COc2ccccc2C)[n+](C)c2ccccc21 | ? | 83* | . | 8 | .
C[C@@]12C(=O)Nc3cc(Cl)ccc3C(=O)N1[C@H]1c3ccccc3OC[C@@H]1[C@@H]2c1ccccc1 | -8 | . | . | 31* | .
CN(C)CCCN(C(=O)COc1ccccc1)c1nc2ccc(F)cc2s1 | . | 13 | -3 | 0 | -6
CNC(=O)C[C@H]1CC[C@@H]2[C@H](COC[C@@H](O)CN2Cc2ccccc2F)O1 | -5 | -5 | -2 | . | .
CC1CCCCN1CCNC(=O)c1ccc2c(c1)N(Cc1cccc(Cl)c1)C(=O)c1ccccc1S2=O (stereo not drawn) | 9 | 9 | 2 | -5 | -2
O=S(=O)(c1ccccc1F)N1CC[C@@H]2[C@H]1c1cc(-c3cccc(F)c3)ccc1N[C@@H]2CO | 14 | . | 64* | . | .
C[C@H]1CCCCO[C@@H](CN(C)C(=O)CCCN(C)C)[C@@H](C)CN([C@@H](C)CO)C(=O)c2cc(NC(=O)Nc3ccc(F)cc3)ccc2O1 | 11 | 52* | . | . | .
CC(=O)OCC1=C(C(=O)O)N2C(=O)C(NC(=O)CCn3nc(C)c(Cl)c3C)C2SC1 (stereo not drawn) | . | -19 | 33* | 2 | 7
O=c1c2c(nc3n1CCCCC3)sc1c(O)c(Br)ccc12 | -1 | 0 | . | -10 | -7
